The values that follow come from ChEMBL document CHEMBL4825683, “Synthesis and approbation of new neuroprotective chemicals of pyrrolyl- and indolylazine classes in a cell model of Alzheimer's disease” (Eur J Med Chem, 2021).

The source made the active and inactive calls. The calls are words filed in the database; no cut-off is given here.

Series [1] has as its target T1, Heat shock factor protein 1 (Homo sapiens) (UniProt Q00613).
T1 sequence (whole entry): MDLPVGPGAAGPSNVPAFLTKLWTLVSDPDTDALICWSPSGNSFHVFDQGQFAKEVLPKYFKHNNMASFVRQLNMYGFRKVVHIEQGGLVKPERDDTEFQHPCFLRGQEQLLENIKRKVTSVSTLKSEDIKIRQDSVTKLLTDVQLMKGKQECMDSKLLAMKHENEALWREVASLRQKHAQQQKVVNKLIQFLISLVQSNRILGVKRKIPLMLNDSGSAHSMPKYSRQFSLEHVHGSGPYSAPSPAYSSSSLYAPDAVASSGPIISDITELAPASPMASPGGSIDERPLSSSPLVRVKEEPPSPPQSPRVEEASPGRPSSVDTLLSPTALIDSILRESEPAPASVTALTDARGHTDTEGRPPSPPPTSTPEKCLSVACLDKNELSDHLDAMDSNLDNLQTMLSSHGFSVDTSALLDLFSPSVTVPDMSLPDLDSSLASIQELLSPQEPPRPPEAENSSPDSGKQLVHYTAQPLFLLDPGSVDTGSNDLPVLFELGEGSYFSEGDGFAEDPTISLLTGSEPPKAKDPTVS
Put plainly: Activation of Hsf1 in human MSC-NEU cells assessed as induction of HSP70 accumulation at 1 uM incubated for 24 hrs by Western blotting analysis relative to control. Conditions: MSC-NEU cell, filed as activator. It counts as cell-based. The method, boiled down: (§1)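 MSC-NEU cells: human dental-pulp mesenchymal stem cells (MSC-DP) grown in DMEM/F12 with 10% FBS, 100 units/mL penicillin and 0.1 mg/mL streptomycin at 37 °C, 5% CO2. They were then reprogrammed to a neuronal phenotype over 5 days in Neurobasal medium with B27 supplement, 3% FBS and the same antibiotics.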
Background: A western blot detects proteins with antibodies after separation by electrophoresis.

Series [2] is described as follows: Cytotoxicity against human MSC-NEU cells assessed as reduction in cell viability measured after 48 hrs by MTT assay. Conditions: read-out: LC50. It is filed as cell-based. In short, it runs like this: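 Human dental pulp mesenchymal stem cells (MSC-DP) were grown in DMEM/F12 with 10% FBS, penicillin and streptomycin at 37 °C and 5% CO2. They were then reprogrammed to a neuronal phenotype (MSC-NEU) over 5 days in Neurobasal medium with B27 supplement, 3% FBS and antibiotics.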
On the technique in general: Tetrazolium dyes change colour on reduction, which living cells bring about.

The target in series [3] is T1, Heat shock factor protein 1 (Homo sapiens). In words: Activation of Hsf1 in human HEK293 cells transfected with Hsp70.1pr-luc plasmid at 1 uM incubated for 24 hrs by luciferase reporter gene based luminescence assay. It counts as cell-based. Conditions: filed as activator. (In general: Reporter assays use an easily measured gene product as a stand-in for the process of interest.)

The nature of series [4]: Inhibition of amyloid beta(1 to 42)-induced apoptosis in human MSC-NEU cells assessed as reduction in caspase-3 activity at 1 uM measured after 24 hrs by fluorescence based analysis relative to control. It counts as functional, MSC-NEU cell. In short, it runs like this: as §1
The nature of series [5]: Inhibition of amyloid beta(1 to 42)-induced apoptosis in human MSC-NEU cells at 1 uM measured after 24 hrs by AnnexinV-Alexafluor647/propidium iodide staining based flow cytomtery relative to control. It is filed as functional, MSC-NEU cell. In short, it runs like this:
as §1

Series [6] has as its target T1, Heat shock factor protein 1 (Homo sapiens). Put plainly: Activation of Hsf1 in human MSC-NEU cells assessed as increase in HSP70 substrate-binding chaperone activity at 1 uM incubated for 24 hrs by protein-protein interaction assay relative to control. It counts as cell-based. Conditions: MSC-NEU cell, filed as activator. The method, boiled down:
as §1

Series [7] has the same target. In words: Activation of Hsf1 in human MSC-NEU cells assessed as induction of HSP90 accumulation at 1 uM incubated for 24 hrs by Western blotting analysis relative to control. It is filed as cell-based. Conditions: MSC-NEU cell; for fold change (FC): filed as activator. The method, boiled down: as §1
Series [8] is described as follows: Inhibition of amyloid beta (1 to 42)-induced cellular senescence in human MSC-NEU cells assessed as reduction in beta-galactosidase activity at 1 uM measured after 48 hrs by X-Gal staining based analysis relative to control. It is filed as functional, MSC-NEU cell. In short, it runs like this: as §1
The nature of series [9]: Neuroprotective activity against amyloid beta (1 to 42)-stimulated human MSC-NEU cells assessed as increase in cell index incubated for 48 hrs by xCELLigence RTCA analysis. It is filed as functional. The method, boiled down: as §1

`Clc1nccc(-c2c[nH]c3ccc(Br)cc23)n1`: the fold change (FC) in series [1] amounted to 2.7; in [4], 2.04; in [5], 4.2; in series [6], 1.3; in series [7] it was 1.6; in [8], 1.17. In [2], the CC50 at 48 h was 316 µM. For the same molecule, the result in series [3] was Active. In [9], the Activity worked out at 10%.
`Brc1ccc2[nH]cc(-c3ncnc4ccccc34)c2c1`: the fold change (FC) in series [1] was 1.9; in series [4] it was 2.51; in [5] it was 4.2; in series [6], 1.3; in series [8], 1.04. Also, in [2], the CC50 at 48 h turned out to be 279 µM. Besides, the outcome in series [3] was Active. Besides, in [7], the result was inactive. Moreover, in [9], the Activity is listed as 10%.
Regarding `O=c1[nH]c2ccccc2nc1-c1ccc(-c2ccccc2)[nH]1`, the fold change (FC) in [1] stood at 1.6; in series [4], 2.12; in series [5], 4.2; in series [6] it was 1.3; in series [7] it was 1.85; in [8] it was 1.12. In addition, in series [2], the CC50 at 48 h came to 494 µM. For the same molecule, the result in [3] was Active. Moreover, in series [9], the Activity amounted to 10%.
Consider `C[n+]1c2ccccc2c(-c2c[nH]c3ccc(O)cc23)c2ccccc21.[I-]`, for which the fold change (FC) was found to be 2.2 in series [1]; 2.24 in series [4]; 4.2 in series [5]; 1.3 in series [6]; 2.1 in series [7]; 1.22 in series [8]. For the same molecule, the CC50 at 48 h in series [2] was above 1000 µM. The outcome in [3] was Active. In [9], the Activity amounted to 10%.
